Series [1] deals with HBV replication. Description: Anti-HBV activity, dot blot hybridization assay in AML12HBV10 cells. Type of series: cell-based, Hepatitis B virus.
Series [2] in a line: Metabolic stability in mouse liver microsomes. The conditions noted are these: Half-life T1/2, mouse liver microsomes. Type of series: in vitro ADME. In general terms: Liver microsomes are a subcellular fraction often used to study metabolism.
In series [3] the test system is HBV replication. The conditions noted are these: immortalized mouse hepatocyte line AML12HBV10; cited from earlier work.
Series [4] concerns HBV replication. The conditions noted are these: human hepatoma cell line HepDES19; cited from earlier work.
For series [5], the system named is HBV replication in HepDES19 cells. Nature of the series: Mapping of the HBV replication step inhibited, in HepDES19 cells. Type of series: cell-based, Hepatitis B virus. The conditions noted are these: HepDES19, 6 days, ETV 1 μM, Bay 41–4109 2 μM; for encapsidated pgRNA / capsids: ENAN-34017 5 μM, 61 5 μM; for encapsidated pgRNA: Northern blot; for capsids: particle gel assay; for intracellular core protein level: Western blot. The procedure, abridged: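 HepDES19 cells were kept with tetracycline to block pgRNA transcription (negative control) or without it to induce pgRNA and HBV DNA replication. From 24 h after tet removal, cells got DMSO, test compound (5 μM) or a type II CpAM reference (5 μM) for 6 days. Intracellular core protein was detected by Western blot with an antibody to Cp C-terminal 14 residues; β-actin was the loading control.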
(In general: Immunoblotting shows a protein as a band on a membrane.)

A short description of series [6]: Mouse PK study, IV and PO. More on the design: species or system mice. The conditions noted are these: in vivo, 3 mg/kg.
Series [7] deals with CYP enzymes (one unnamed isoform of a panel of 9). Description: in vitro. Type of series: in vitro ADME.
In series [8] the test system is CYP enzymes. Description: in vitro. The conditions noted are these: human, 10 μM. The series is classed as in vitro ADME.

These results are taken from paper PMC8792325 (Bioorganic & medicinal chemistry letters, 2021).

As a reminder, the half-life is the time needed for the level to fall by half in the phase considered. In general, IC50 refers to the concentration that gives 50% inhibition.

As for `O=C(Nc1ccc(F)c(Cl)c1)c1cccc2nccnc12` [Compound 34], the “activity loss compared to 10” value in series [1] is given as over 10 fold.

With `O=C(Nc1ccc(F)c(Cl)c1)c1cccc2c1OCCO2` [Compound 10], the half-life in series [2] is under 10 min. Besides, in series [3], the “EC50 in AML12HBV10” value is listed as “sub-micromolar”. In series [4], the “EC50 in HepDES19” value is listed as “sub-micromolar”.

As for `C=C1[C@H](CO)[C@@H](O)C[C@@H]1n1cnc2c(=O)[nH]c(N)nc21.O` [Entecavir], in series [5], the “encapsidated pgRNA” value is “accumulation of encapsidated pgRNA”, the capsids result is given as “did not alter” and the “intracellular core protein level” value was “did not alter”.

With `O=C(Nc1ccc(F)c(Cl)c1)c1cccc2c1OC(F)(F)O2` [Compound 37], the “potency increase compared to 10” value in series [1] stood at 2 fold.

On to `O=C1CCN(C(=O)Nc2ccc(F)c(C(F)F)c2)[C@@H]2CCCC[C@H]12` [Compound 71], for which the “anti-HBV activity (in words)” value in series [1] is “submicromolar”.

`O=C(Nc1ccc(N2CCOCC2)c(Cl)c1)c1cccc2c1OCCO2` [Compound 17]: the “anti-HBV activity (in words)” value in series [1] is “loss of anti-HBV activity”.

`O=C(Nc1cc(F)c(F)c(F)c1)c1cccc2c1OCCO2` [Compound 29]: in series [1], the “anti-HBV activity (in words)” value is “submicromolar”.

In the case of `O=C1CCN(C(=O)Nc2cccc(Cl)c2)[C@@H]2CCCC[C@H]12` [Compound 74], the “anti-HBV activity (in words)” value in series [1] is “submicromolar”.

Turning to `Cc1cc(NC(=O)N2CCC(=O)[C@H]3CCCC[C@H]32)ccc1F` [Compound 70], the “anti-HBV activity (in words)” value in series [1] was “submicromolar”.

On to `COC(=O)C1=C(C)NC(c2ncc(F)cc2F)=N[C@H]1c1ccc(F)cc1Cl` [Bay 41–4109], for which, in series [5], the “encapsidated pgRNA” value is given as “prevented”, the capsids result is recorded as “completely abolished capsid formation” and the “intracellular core protein level” value is given as “induced the degradation of core protein”.

Take `O=C(NC1CC(F)(F)C1)c1cccc2c1OCCO2` [Compound 21]: the “anti-HBV activity (in words)” value in series [1] is “lost activity”.

Take `C[C@@H](NS(=O)(=O)c1ccc(F)c(C(=O)Nc2ccc(F)c(F)c2)c1)C1CC1` [ENAN-34017]: in series [5], the “encapsidated pgRNA” value is listed as “reduced the amounts of encapsidated pgRNA” and the capsids entry is “induced the accumulation of capsids with faster electrophoresis mobility”.

Take `O=C(Nc1ccc(F)c(Cl)c1)c1cccc2c1OCCC2` [Compound 33]: in series [1], the “activity loss compared to 10” value is “about 4 fold”.

Consider `O=C(Nc1ccc(O)c(Cl)c1)c1cccc2c1OCCO2` [Compound 20], for which the “anti-HBV activity (in words)” value in series [1] is on record as “not active”.

Consider `O=C1CCN(C(=O)Nc2ccc(F)c(Cl)c2)C2CCCCC12` (stereo not drawn) [Compound 61, cis-N-(3-chloro-4-fluorophenyl)-4-oxooctahydroquinoline-1(2H)-carboxamide], for which, in series [5], the “encapsidated pgRNA” value is “reduced the amounts of encapsidated pgRNA” and the capsids entry is on record as “induced the accumulation of capsids with faster electrophoresis mobility”. Also, in series [6], the clearance is 25.5 mL/min/kg. Moreover, the IC50 in series [7] was under 10 µM. In addition, the “CYP (#/9 of isoforms, > 50% of inhibition at 10 μM)” value in series [8] turned out to be 1.
